ChEMBL document CHEMBL1153135, “Reaction of naphthoquinones with substituted nitromethanes. Facile synthesis and antifungal activity of naphtho[2,3-d]isoxazole-4,9-diones” (2010)
In brackets after ≈: the same amount, converted by molar mass.

Experiments:
Type in all cases: functional
[1] = system: Candida parapsilosis; assay: Antifungal activity against Candida parapsilosis ATCC 22019 after 48 hrs; details: Lodderomyces parapsilosis, ATCC 22019, 48 h
Outline: (§1)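 Broth microdilution after modified CLSI M27-A in SG minimal medium (yeast nitrogen base without amino acids, 2% glucose). Compounds dissolved in DMSO (1 mg/mL), diluted 10-fold in SG, then 30 final concentrations from 97.5 to 0.0025 µg/mL. About 5 × 10³ cells/well, in triplicate. Incubated at 30 °C for 48 h, OD 655 nm read as % of DMSO control; MIC50 by probit analysis of mean values.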

[2] = system: Nakaseomyces glabratus; assay: Antifungal activity against Candida glabrata PYCC 2418 after 48 hrs; details: PYCC 2418, 48 h; outline: as §1
[3] = system: Candida albicans; assay: Antifungal activity against Candida albicans ATCC 90028 after 48 hrs; details: ATCC 90028, 48 h; outline: as §1
[4] = system: Pichia kudriavzevii; assay: Antifungal activity against Candida krusei PYCC 3341 after 48 hrs; details: PYCC 3341, 48 h; outline: as §1
[5] = system: Candida albicans; assay: Antifungal activity against Candida albicans PYCC 3436 after 48 hrs; details: PYCC 3436, 48 h; outline: as §1
[6] = system: Candida parapsilosis; assay: Antifungal activity against Candida parapsilosis PYCC 2545 after 48 hrs; details: Lodderomyces parapsilosis, PYCC 2545, 48 h; outline: as §1

SMILES	MIC50 [1] [µM]	MIC50 [2] [µM]	MIC50 [3] [µM]	MIC50 [4] [µM]	MIC50 [5] [µM]	MIC50 [6] [µM]
CCOC1=C(Cl)C(=O)c2ccccc2C1=O	40.4 (≈ 9.56 µg/mL)	3.8 (≈ 0.899 µg/mL)	202 (≈ 47.9 µg/mL)	3.9 (≈ 0.923 µg/mL)	9.5 (≈ 2.25 µg/mL)	48.3 (≈ 11.4 µg/mL)
COC1=C(Cl)C(=O)c2ccccc2C1=O	4.7 (≈ 1.05 µg/mL)	16.7 (≈ 3.72 µg/mL)	73.9 (≈ 16.5 µg/mL)	4.6 (≈ 1.02 µg/mL)	10.4 (≈ 2.32 µg/mL)	5.3 (≈ 1.18 µg/mL)
CCOC(=O)c1noc2c1C(=O)c1ccccc1C2=O	1.7 (≈ 0.461 µg/mL)	0.6 (≈ 0.163 µg/mL)	11.5 (≈ 3.12 µg/mL)	2.3 (≈ 0.624 µg/mL)	1.8 (≈ 0.488 µg/mL)	0.6 (≈ 0.163 µg/mL)
O=C(c1ccccc1)c1noc2c1C(=O)c1ccccc1C2=O	3.3 (≈ 1 µg/mL)	47.6 (≈ 14.4 µg/mL)	71.2 (≈ 21.6 µg/mL)	21.2 (≈ 6.43 µg/mL)	1.6 (≈ 0.485 µg/mL)	13.2 (≈ 4 µg/mL)
C[C@@H]1[C@H](O)[C@@H](C)/C=C/C=C/C=C/C=C/C=C/C=C/C=C/[C@H](O[C@@H]2O[C@H](C)[C@@H](O)[C@H](N)[C@@H]2O)C[C@@H]2O[C@](O)(C[C@@H](O)C[C@@H](O)[C@H](O)CC[C@@H](O)C[C@@H](O)CC(=O)O[C@H]1C)C[C@H](O)[C@H]2C(=O)O [AMPHOTERICIN B]	0.5 (≈ 0.462 µg/mL)	0.4 (≈ 0.37 µg/mL)	1.2 (≈ 1.11 µg/mL)	1 (≈ 0.924 µg/mL)	0.5 (≈ 0.462 µg/mL)	0.5 (≈ 0.462 µg/mL)

More lines, in order of falling MIC50 [1], values ahead:

MIC50 [1] [µM]	MIC50 [2] [µM]	MIC50 [3] [µM]	MIC50 [4] [µM]	MIC50 [5] [µM]	MIC50 [6] [µM]	SMILES
6.1 (≈ 2.07 µg/mL)	1.5 (≈ 0.509 µg/mL)	56.7 (≈ 19.2 µg/mL)	9.7 (≈ 3.29 µg/mL)	2.5 (≈ 0.848 µg/mL)	1.6 (≈ 0.543 µg/mL)	O=C1c2ccccc2C(=O)c2c(S(=O)(=O)c3ccccc3)noc21
3.2 (≈ 1.03 µg/mL)	12 (≈ 3.88 µg/mL)	4.5 (≈ 1.45 µg/mL)		0.9 (≈ 0.291 µg/mL)	1.1 (≈ 0.355 µg/mL)	CCOC(=O)CC1=C(Br)C(=O)c2ccccc2C1=O
1.8 (≈ 0.463 µg/mL)	2.6 (≈ 0.669 µg/mL)	12.2 (≈ 3.14 µg/mL)	2.4 (≈ 0.617 µg/mL)	0.7 (≈ 0.18 µg/mL)	1.3 (≈ 0.334 µg/mL)	COC(=O)c1noc2c1C(=O)c1ccccc1C2=O
